Values after ≈ are worked out from the molar mass of the structure shown.
What was measured:
[1] = system: KB; assay: Antiproliferative activity against human KB cells assessed as cell growth inhibition by SRB assay; assay type: functional
[2] = system: A549; assay: Antiproliferative activity against human A549 cells assessed as cell growth inhibition by SRB assay; assay type: functional
Procedure, shortened: (§1)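 SRB assay in a human tumor cell line panel (A-549 lung, KB nasopharyngeal, P-glycoprotein-overexpressing KBvin, DU145 prostate).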

[3] = system: DU-145; assay: Antiproliferative activity against human DU145 cells assessed as cell growth inhibition by SRB assay; assay type: functional; procedure, shortened: as §1
[4] = Antiproliferative activity against human vincristine-resistant KBVIN cells expressing P-glycoprotein assessed as cell growth inhibition by SRB assay; assay type: functional; procedure, shortened: as §1
[5] = target: T1, Tubulin (Homo sapiens) (UniProt P68371+Q9H4B7+P0DPH7+P68366+Q13509+Q71U36+P04350+Q3ZCM7+P07437+P68363+Q9BQE3+Q6PEY2+Q13885+Q9BVA1+Q9BUF5); assay: Displacement of [3H]-colchicine from tubulin (unknown origin) at 5 uM after 10 mins; assay type: protein-complex assay
Procedure, shortened: (§2)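 Radioligand binding competition: 1.0 μM tubulin incubated with 5.0 μM [3H]colchicine plus inhibitor at 5.0 or 1.0 μM for 10 min at 37 °C. At that point control binding is about 40–60% of maximum. Result is percent inhibition of colchicine binding ± SD.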

[6] = target: T1, Tubulin (Homo sapiens); assay: Displacement of [3H]-colchicine from tubulin (unknown origin) at 1 uM after 10 mins; assay type: protein-complex assay; procedure, shortened: as §2
[7] = Aqueous solubility of the compound at pH 7.4 by HPLC-UV method; assay type: physicochemical; details: buffer
[8] = target: Tubulin; assay: Inhibition of tubulin (unknown origin) assembly pre-incubated for 15 mins before GTP addition measured after 20 mins by turbidimetry; assay type: protein-complex assay, Homo sapiens
[9] = Octanol/water partition coefficient, log P of the compound after 24 hrs by HPLC analysis; assay type: physicochemical
Procedure, shortened: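 Log P measured at pH 7.4 with HPLC-UV on a C18 column (4.6 × 150 mm, 5 μm). Eluent MeOH/water 80:20 containing 0.04% ammonium acetate, run at 0.8 mL/min, with detection at 254 nm. Value given as mean ± SD of three separate experiments.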

CC(=O)O[C@H]1C(=O)[C@@]2(C)[C@H]([C@H](OC(=O)c3ccccc3)[C@]3(O)C[C@H](OC(=O)[C@H](O)[C@@H](NC(=O)c4ccccc4)c4ccccc4)C(C)=C1C3(C)C)[C@]1(OC(C)=O)CO[C@@H]1C[C@@H]2O [PACLITAXEL]
GI50 [1]: 6.4 nM | GI50 [2]: 7.6 nM | GI50 [3]: 6 nM | GI50 [4]: 1210 nM

COc1ccc2c(c1)CCCN2c1nc(F)nc2[nH]cnc12
GI50 [1]: > 33000 nM | GI50 [2]: 23600 nM | GI50 [3]: 25500 nM | GI50 [4]: 27100 nM

COc1ccc2c(c1)CCCN2c1nc(N(C)C)nc2ccccc12
GI50 [1]: 140 nM | GI50 [2]: 170 nM | GI50 [3]: 150 nM | GI50 [4]: 200 nM

COc1ccc2c(c1)CCCN2c1nc(NCCCO)nc2ccccc12
GI50 [1]: 18 nM | inhibition [5]: 78% | GI50 [2]: 16 nM | GI50 [3]: 20 nM | inhibition [6]: 49% | solubility [7]: 75.6 µg/mL (≈ 207 µM) | IC50 [8]: 850 nM | logP [9]: 3.43 | GI50 [4]: 19 nM

COc1ccc(/C=C\c2cc(OC)c(OC)c(OC)c2)cc1O [COMBRETASTATIN A4]
GI50 [1]: 3.6 nM | GI50 [2]: 84.1 nM | GI50 [4]: 1.2 nM

COc1ccc2c(c1)CCCN2c1cccc2cccnc12
GI50 [1]: 16200 nM | GI50 [2]: 12100 nM | GI50 [3]: 12800 nM | IC50 [8]: > 20000 nM | GI50 [4]: 8710 nM

COc1ccc2c(c1)CCCN2c1nc(NC2CC2)nc2ccccc12
GI50 [1]: 13 nM | inhibition [5]: 89% | GI50 [2]: 16 nM | GI50 [3]: 16 nM | inhibition [6]: 56% | solubility [7]: 2.55 µg/mL (≈ 7.36 µM) | IC50 [8]: 1300 nM | logP [9]: 4.13

COc1ccc2c(c1)CCCN2c1ncnc2ccccc12
GI50 [1]: 14 nM | inhibition [5]: 91% | GI50 [2]: 18 nM | inhibition [6]: 69% | IC50 [8]: 1300 nM | GI50 [4]: 19 nM

COc1ccc2c(c1)CCCN2c1nc(NC2CCCC2)nc2ccccc12
GI50 [1]: 1190 nM | inhibition [5]: 29% | GI50 [2]: 1340 nM | GI50 [3]: 1290 nM | IC50 [8]: 5700 nM | GI50 [4]: 1420 nM

COc1ccc2c(c1)CCCN2c1nccc2ccccc12
GI50 [1]: 1720 nM | inhibition [5]: 37% | GI50 [2]: 2080 nM | GI50 [3]: 1470 nM | IC50 [8]: 2600 nM | GI50 [4]: 1640 nM

COc1ccc2c(c1)CCCN2c1nc(OC)nc2ccccc12
GI50 [1]: 26 nM | GI50 [2]: 24 nM | GI50 [3]: 21 nM | GI50 [4]: 30 nM

COc1ccc2c(c1)CCCN2c1ccnc2ccccc12
GI50 [1]: 160 nM | GI50 [2]: 200 nM | GI50 [3]: 180 nM | GI50 [4]: 180 nM

COc1ccc2c(c1)CCCN2c1nc(N)nc2[nH]cnc12
GI50 [1]: 17500 nM | GI50 [2]: 19400 nM | GI50 [3]: 18000 nM | GI50 [4]: 18900 nM

COc1ccc2c(c1)CCCN2c1cncc2ccccc12
GI50 [1]: 1480 nM | inhibition [5]: 39% | GI50 [2]: 1950 nM | GI50 [3]: 920 nM | IC50 [8]: 3300 nM | GI50 [4]: 1540 nM

COc1ccc2c(c1)CCCN2c1ncnc2[nH]cnc12
GI50 [1]: > 35000 nM | GI50 [2]: > 35000 nM | GI50 [3]: > 35000 nM | GI50 [4]: > 35000 nM

Source: ChEMBL document CHEMBL3603821, “Optimization of N-aryl-6-methoxy-1,2,3,4-tetrahydroquinolines as tubulin polymerization inhibitors” (Bioorg Med Chem, 2015)
